We go through three compounds from ChEMBL document CHEMBL5046217, “Discovery of New Imidazo[2,1-b]thiazole Derivatives as Potent Pan-RAF Inhibitors with Promising In Vitro and In Vivo Anti-melanoma Activity” (J Med Chem, 2021).

Active and inactive are the calls of the source. The rule behind the calls is not given here.

The test system of series [1] is A-375. The series is described as follows: Inhibition of Pan-Raf in human A-375 cells assessed as reduction in MEK phosphorylation at 5 uM measured after 24 hrs by immunoblot assay. The class given is cell-based. The essentials: (§1)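 A375 cells were treated for 24 h, including at 5 μM alongside vemurafenib. Cells were lysed in RIPA buffer with phosphatase and protease inhibitors, separated by SDS-PAGE and blotted to PVDF. Blots were probed for phospho-MEK1/2, phospho-ERK1/2, total MEK and total ERK, with chemiluminescent detection.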
In general terms: Immunoblotting shows a protein as a band on a membrane.

Series [2] relates to A-375. Nature of the series: Inhibition of Pan-Raf in human A-375 cells assessed as reduction in ERK phosphorylation at 5 uM measured after 24 hrs by immunoblot assay. The class given is cell-based. The essentials: as §1
Series [3] in a line: Stability in rat plasma assessed as parent compound remaining at 10 uM measured after 30 mins by LC-MS analysis. Format: ADME, cell-free. To be noted: read-out: Stability. The essentials: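 About 10 μM compound shaken in human or rat plasma at 37 °C for 30 and 120 min. Acetonitrile added, samples centrifuged at 4 °C, and remaining parent in the supernatant quantified by LC−MS. Procaine and diltiazem run as references.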

Series [4] has as its system LOX IMVI. The series is described as follows: Antiproliferative activity against human LOX IMVI cells assessed as cell growth inhibition measured after 48 hrs by SRB assay.
The test system of series [5] is Panel colon (Carcinoma cell lines). Nature of the series: Antiproliferative activity against human Panel colon (Carcinoma cell lines) assessed as cell growth inhibition measured after 48 hrs by SRB assay. (In general: The SRB assay estimates cell density from bound dye.)
In series [6] the test system is UACC-257. The series is described as follows: Antiproliferative activity against human UACC-257 cells assessed as total growth inhibition measured after 48 hrs by SRB assay. To be noted: UACC-257, 48 h.
In series [7] the test system is M14. The series is described as follows: Antiproliferative activity against human M14 cells assessed as total growth inhibition measured after 48 hrs by SRB assay. The settings on record: M14, 48 h.
In series [8] the test system is UACC-257. Nature of the series: Antiproliferative activity against human UACC-257 cells assessed as cell growth inhibition measured after 48 hrs by SRB assay. To be noted: UACC-257, 48 h.
Series [9] relates to SK-MEL-2. The series is described as follows: Antiproliferative activity against human SK-MEL-2 cells assessed as cell growth inhibition measured after 48 hrs by SRB assay. To be noted: SK-MEL-2, 48 h.
A short description of series [10]: Cytotoxicity against human BJ cells assessed as cell growth inhibition incubated for 48 hrs by MTT assay. The class given is toxicity, cell-based. An outline of the steps:
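BJ1 normal skin fibroblasts were seeded at 10 × 10³ cells/well with compound in triplicate wells and grown in DMEM-F12 at 37 °C, 5% CO₂, across an eight-point dilution series. Growth inhibition was calculated as (1 − T/C) × 100, and IC50 was taken from the dose–response curve.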
(Tetrazolium assays rely on reduction of a dye to a coloured formazan, in cell work by metabolically active cells.)

In series [11] the target is RAF proto-oncogene serine/threonine-protein kinase (Homo sapiens, UniProt P04049). Nature of the series: Inhibition of human wild type CRAF using myelin basic protein as substrate in presence of [gamma-33P]ATP incubated for 40 mins by scintillation counting method.
Sequence of RAF proto-oncogene serine/threonine-protein kinase (P04049 whole entry): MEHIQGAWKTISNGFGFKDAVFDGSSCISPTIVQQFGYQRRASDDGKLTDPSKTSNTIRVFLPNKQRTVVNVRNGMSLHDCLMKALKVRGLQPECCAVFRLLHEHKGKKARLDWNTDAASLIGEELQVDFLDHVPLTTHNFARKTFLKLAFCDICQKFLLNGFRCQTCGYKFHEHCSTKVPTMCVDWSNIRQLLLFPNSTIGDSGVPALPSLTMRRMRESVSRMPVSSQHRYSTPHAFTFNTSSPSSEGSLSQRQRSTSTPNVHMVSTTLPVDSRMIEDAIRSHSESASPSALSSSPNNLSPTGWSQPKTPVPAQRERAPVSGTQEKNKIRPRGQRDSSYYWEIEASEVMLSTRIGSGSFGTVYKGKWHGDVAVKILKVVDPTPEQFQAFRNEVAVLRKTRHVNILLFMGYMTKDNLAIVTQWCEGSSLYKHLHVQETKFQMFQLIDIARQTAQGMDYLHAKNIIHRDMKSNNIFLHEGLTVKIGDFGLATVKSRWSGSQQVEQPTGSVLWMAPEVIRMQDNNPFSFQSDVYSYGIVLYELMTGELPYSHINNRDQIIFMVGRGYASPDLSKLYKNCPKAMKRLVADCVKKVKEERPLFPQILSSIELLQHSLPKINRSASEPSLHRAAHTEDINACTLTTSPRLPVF
Series [12] relates to Panel breast (Carcinoma cell lines). Nature of the series: Antiproliferative activity against human Panel breast (Carcinoma cell lines) assessed as cell growth inhibition measured after 48 hrs by SRB assay.
Series [13] deals with Panel ovarian (Carcinoma cell lines). The series is described as follows: cells. The settings on record: Homo sapiens, 48 h, read-out: INH.
Series [14] has as its system UACC-62. The series is described as follows: Antiproliferative activity against human UACC-62 cells assessed as total growth inhibition measured after 48 hrs by SRB assay. The settings on record: UACC-62, 48 h.
Series [15] concerns Malme-3M. The series is described as follows: Antiproliferative activity against human Malme-3M cells assessed as cell growth inhibition measured after 48 hrs by SRB assay.
For series [16], the system named is Panel renal (Carcinoma cell lines). Nature of the series: Antiproliferative activity against human Panel renal (Carcinoma cell lines) assessed as cell growth inhibition measured after 48 hrs by SRB assay.
In series [17] the test system is SK-MEL-28. The series is described as follows: Antiproliferative activity against human SK-MEL-28 cells assessed as cell growth inhibition measured after 48 hrs by SRB assay. To be noted: SK-MEL-28, 48 h.
A short description of series [18]: in vitro. To be noted: human, BJ cells and Malme-3M cells.
Series [19] deals with NSCLC. The series is described as follows: Antiproliferative activity against human NSCLC cell line assessed as cell growth inhibition measured after 48 hrs by SRB assay.
Series [20] relates to Malme-3M. The series is described as follows: Antiproliferative activity against human Malme-3M cells assessed as total growth inhibition measured after 48 hrs by SRB assay.
The subject of series [21] is Panel colon (Carcinoma cell lines). The series is described as follows: cells. The settings on record: Homo sapiens, 48 h, read-out: INH.
Series [22] deals with UACC-62. Nature of the series: Antiproliferative activity against human UACC-62 cells assessed as cell growth inhibition measured after 48 hrs by SRB assay. The settings on record: UACC-62, 48 h.
Series [23] relates to SK-MEL-2. The series is described as follows: Antiproliferative activity against human SK-MEL-2 cells assessed as total growth inhibition measured after 48 hrs by SRB assay. The settings on record: SK-MEL-2, 48 h.
Series [24] has as its system Panel melanoma (Carcinoma cell lines). Nature of the series: Antiproliferative activity against human Panel melanoma (Carcinoma cell lines) assessed as cell growth inhibition measured after 48 hrs by SRB assay.
Series [25] deals with MDA-MB-435. The series is described as follows: Antiproliferative activity against human MDA-MB-435 cells assessed as cell growth inhibition measured after 48 hrs by SRB assay. The settings on record: MDA-MB-435, 48 h.
Series [26] relates to SK-MEL-28. Nature of the series: Antiproliferative activity against human SK-MEL-28 cells assessed as total growth inhibition measured after 48 hrs by SRB assay. The settings on record: SK-MEL-28, 48 h.
Series [27] deals with Panel ovarian (Carcinoma cell lines). The series is described as follows: Antiproliferative activity against human Panel ovarian (Carcinoma cell lines) assessed as cell growth inhibition measured after 48 hrs by SRB assay.
The subject of series [28] is LOX IMVI. Nature of the series: Antiproliferative activity against human LOX IMVI cells assessed as total growth inhibition measured after 48 hrs by SRB assay.
The nature of series [29]: Cytotoxicity against human L132 cells assessed as cell growth inhibition incubated for 48 hrs by MTT assay. Format: toxicity, cell-based.
The test system of series [30] is SK-MEL-5. The series is described as follows: Antiproliferative activity against human SK-MEL-5 cells assessed as cell growth inhibition measured after 48 hrs by SRB assay. The settings on record: SK-MEL-5, 48 h.
In series [31] the test system is Panel prostate (Carcinoma cell lines). The series is described as follows: Antiproliferative activity against human Panel prostate (Carcinoma cell lines) assessed as cell growth inhibition measured after 48 hrs by SRB assay.
Series [32] has as its system MDA-MB-435. The series is described as follows: Antiproliferative activity against human MDA-MB-435 cells assessed as total growth inhibition measured after 48 hrs by SRB assay. The settings on record: MDA-MB-435, 48 h.
Series [33] has as its system Panel leukemia (Carcinoma cell lines). The series is described as follows: Antiproliferative activity against human Panel leukemia (Carcinoma cell lines) assessed as cell growth inhibition measured after 48 hrs by SRB assay.
Series [34] relates to Panel CNS (Carcinoma cell lines). Nature of the series: Antiproliferative activity against human Panel CNS (Carcinoma cell lines) assessed as cell growth inhibition measured after 48 hrs by SRB assay.
Series [35] deals with SK-MEL-5. Nature of the series: Antiproliferative activity against human SK-MEL-5 cells assessed as total growth inhibition measured after 48 hrs by SRB assay. The settings on record: SK-MEL-5, 48 h.
Series [36] concerns M14. The series is described as follows: Antiproliferative activity against human M14 cells assessed as cell growth inhibition measured after 48 hrs by SRB assay. The settings on record: M14, 48 h.
The test system of series [37] is Panel leukemia (Carcinoma cell lines). Nature of the series: cells. To be noted: Homo sapiens, 48 h, read-out: INH.
Series [38] deals with Panel melanoma (Carcinoma cell lines). Nature of the series: cells. The settings on record: Homo sapiens, 48 h, read-out: INH.

Regarding `CCCS(=O)(=O)Nc1ccc(F)c(C(=O)c2c[nH]c3ncc(-c4ccc(Cl)cc4)cc23)c1F`, the inhibition entry in series [1] and in [2] was “Active” each time.
`CCN(CC)CCOC(=O)c1ccc(N)cc1` [PROCAINE]: the remaining at 0.5 h, 10 µM in series [3] was 84.9%.
Turning to `COc1ccc(S(=O)(=O)NCCNc2nccc(-c3c(-c4ccccc4)nc4sccn34)n2)cc1`, the IC50 in [4] came to 3.9 µM; in series [5], 2.19 µM; in series [8], 6.4 µM; in series [9], 4.9 µM; in [11], 0.172 µM; in series [12], 13.3 µM. Besides, the IC50 turned out to be 8.7 µM in [15]; 3.7 µM in [16]; 5.7 µM in series [17]; 5.42 µM in series [19]; 1.1 µM in series [22]; 4.03 µM in series [24]. Further, the IC50 in [25] turned out to be 1.2 µM; in series [27], 3.57 µM; in series [30], 1.7 µM; in [31] it was 2.45 µM; in [33], 2.99 µM; in [34], 6.46 µM. In series [36], the IC50 was determined as 2.7 µM. Further, the TGI in [6], in series [7], in series [14], in series [20], in series [23] and in [26] was above 100 µM throughout. Moreover, the TGI in [28], in series [32] and in [35] was above 100 µM each time. In addition, the IC50 at 48 h was determined as 55.6 µM in [10] and 60.2 µM in series [29]. The inhibition at 10 µM was determined as 73.2% in series [13], 76.7% in series [21], 81.3% in [37] and 83.8% in series [38]. In addition, the selectivity ratio in [18] was 6.4.

One may read the IC50 as the point on the concentration scale where inhibition reaches its midpoint. Usually TGI stands for the concentration at which net growth stops.
